In ChEMBL document CHEMBL3272176, “Nucleic acids. 16. Orally active derivatives of ara-cytidine” (1976):

Legend:
L1210 [1] = assay: Antitumor activity against mouse L1210 cells allografted in mouse assessed as increase in life span at 200 umol/kg/day, po using saline vehicle for 5 days 24 hrs after tumor inoculation; format: functional
In short: (§1)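 Mice were inoculated ip on day 0 with 1×10^6 L1210 cells each. Dosing started 24 h later, once daily for 5 days, in groups of eight. Survival was recorded to the nearest day. %ILS was calculated from median survival of treated vs control groups, with ≥25% counted as significant. For the plain-saline and HCl vehicles, compound was first wetted with a few drops of ethanol (<5% v/v).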

Rattus norvegicus [2] = assay: Immunosuppression activity in rat assessed as reduction of adjuvant-induced acute inflammation administered po twice daily on days 0 to 14
Rattus norvegicus [3] = assay: Immunosuppression activity in rat assessed as reduction of adjuvant-induced polyarthritis administered po twice daily for days 0 to 14 measured on day 15
L1210 [4] = assay: Antitumor activity against mouse L1210 cells allografted in mouse assessed as increase in life span at 100 umol/kg/day, po using saline vehicle for 5 days 24 hrs after tumor inoculation; format: functional; in short: as §1
Rattus norvegicus [5] = assay: Immunosuppression activity in rat assessed as reduction of adjuvant-induced polyarthritis administered po twice daily on days 0 to 14 measured on day 21
L1210 [6] = assay: Antitumor activity against mouse L1210 cells allografted in mouse assessed as increase in life span at 400 umol/kg/day, po using saline vehicle for 5 days 24 hrs after tumor inoculation; format: functional; in short: as §1
L1210 [7] = assay: Antitumor activity against mouse L1210 cells allografted in mouse assessed as increase in life span at 200 umol/kg/day, po using 0.9% (W/V) aqueous NaCl vehicle for 5 days 24 hrs after tumor inoculation; format: functional; in short: as §1
L1210 [8] = assay: Antitumor activity against mouse L1210 cells allografted in mouse assessed as increase in life span at 200 umol/kg/day, ip using 0.9% (W/V) aqueous NaCl vehicle for 5 days 24 hrs after tumor inoculation; format: functional; in short: as §1
L1210 [9] = assay: Antitumor activity against mouse L1210 cells allografted in mouse assessed as increase in life span at 100 umol/kg/day, po using 0.9% (W/V) aqueous NaCl vehicle for 5 days 24 hrs after tumor inoculation in presence of THU 10 mg/kg/day on days 1 to 5; format: functional; in short: as §1
L1210 [10] = assay: Antitumor activity against mouse L1210 cells allografted in mouse assessed as increase in life span at 100 umol/kg/day, po using 0.9% (W/V) aqueous NaCl vehicle for 5 days 24 hrs after tumor inoculation; format: functional; in short: as §1
L1210 [11] = assay: Antitumor activity against mouse L1210 cells allografted in mouse assessed as increase in life span at 200 umol/kg/day, po using 0.9% (W/V) aqueous NaCl vehicle for 5 days 24 hrs after tumor inoculation in presence of THU 10 mg/kg/day on days 1 to 5; format: functional; in short: as §1
L1210 [12] = assay: Antitumor activity against mouse L1210 cells allografted in mouse assessed as increase in life span at 400 umol/kg/day, po using 0.9% (W/V) aqueous NaCl vehicle for 5 days 24 hrs after tumor inoculation; format: functional; in short: as §1
L1210 [13] = assay: Antitumor activity against mouse L1210 cells allografted in mouse assessed as increase in life span at 400 umol/kg/day, po using 0.9% (W/V) aqueous NaCl vehicle for 5 days 24 hrs after tumor inoculation in presence of THU 10 mg/kg/day on days 1 to 5
L1210 [14] = assay: Antitumor activity against mouse L1210 cells allografted in mouse assessed as increase in life span at 100 umol/kg/day, ip using 0.9% (W/V) aqueous NaCl vehicle for 5 days 24 hrs after tumor inoculation; format: functional; in short: as §1
L1210 [15] = assay: Antitumor activity against mouse L1210 cells allografted in mouse assessed as increase in life span at 400 umol/kg/day, ip using 0.9% (W/V) aqueous NaCl vehicle for 5 days 24 hrs after tumor inoculation; format: functional; in short: as §1
L1210 [16] = assay: Antitumor activity against mouse L1210 cells allografted in mouse assessed as increase in life span at 200 umol/kg/day, po using 0.01 N HCl vehicle for 5 days 24 hrs after tumor inoculation; format: functional; in short: as §1
L1210 [17] = assay: Antitumor activity against mouse L1210 cells allografted in mouse assessed as increase in life span at 400 umol/kg/day, po using 0.01 N HCl vehicle for 5 days 24 hrs after tumor inoculation; format: functional; in short: as §1
L1210 [18] = assay: Antitumor activity against mouse L1210 cells allografted in mouse assessed as increase in life span at 100 umol/kg/day, po using 0.01 N HCl vehicle for 5 days 24 hrs after tumor inoculation; format: functional; in short: as §1
Rattus norvegicus [19] = assay: Immunosuppression in experimental allergic encephalomyelitis rat model administered po for days 1 to 13 measured on day 17
Rattus norvegicus [20] = assay: Immunosuppression activity in experimental allergic encephalomyelitis rat model administered po for days 1 to 13 measured on day 14
L1210 [21] = assay: Antitumor activity against mouse L1210 cells allografted in mouse assessed as increase in life span at 200 umol/kg/day, po using 0.1 N HCl vehicle for 5 days 24 hrs after tumor inoculation; format: functional; in short: as §1
L1210 [22] = assay: Antitumor activity against mouse L1210 cells allografted in mouse assessed as increase in life span at 400 umol/kg/day, po using 0.1 N HCl vehicle for 5 days 24 hrs after tumor inoculation; format: functional; in short: as §1
L1210 [23] = assay: Antitumor activity against mouse L1210 cells allografted in mouse assessed as increase in life span at 100 umol/kg/day, po using 0.1 N HCl vehicle for 5 days 24 hrs after tumor inoculation; format: functional; in short: as §1

Row | Compound | inhibition (INH) (Rattus norvegicus [2]) [%] | inhibition (INH) (Rattus norvegicus [3]) [%] | inhibition (INH) (Rattus norvegicus [5]) [%] | ILS at 200 µmol/kg (L1210 [7]) [%] | ILS at 100 µmol/kg (L1210 [10]) [%] | ILS at 400 µmol/kg (L1210 [12]) [%] | inhibition (INH) (Rattus norvegicus [19]) [%] | inhibition (INH) (Rattus norvegicus [20]) [%] | also measured
1 | Cl.Nc1ccn([C@@H]2O[C@H](COC(=O)C3CC4CCN3CC4)[C@@H](O)[C@@H]2O)c(=O)n1 (stereo not given in full) | -2 | 5 | 0 | – | – | – | – | – | ILS at 200 µmol/kg (L1210 [1]): 0%; ILS at 100 µmol/kg (L1210 [4]): 8%; ILS at 400 µmol/kg (L1210 [6]): 15%
2 | Nc1ccn([C@@H]2O[C@H](CO)[C@@H](O)[C@@H]2O)c(=O)n1 [CYTARABINE] | -4 | 20 | 7 | 38 | 15 | 62 | – | – | ILS at 200 µmol/kg (L1210 [8]): 100%; ILS (L1210 [9]): 62%; ILS (L1210 [11]): 92%; ILS (L1210 [13]): 138%; ILS at 100 µmol/kg (L1210 [14]): 69%; ILS at 400 µmol/kg (L1210 [15]): 131%
3 | CCCCCCCCCCCCCCCC(=O)OC[C@H]1O[C@@H](n2ccc(N)nc2=O)[C@@H](O)[C@@H]1O.Cl | 13 | 11 | 6 | – | – | – | 13.2 | 8.1 | ILS at 200 µmol/kg (L1210 [16]): 69%; ILS at 400 µmol/kg (L1210 [17]): 92%; ILS at 100 µmol/kg (L1210 [18]): 46%
4 | CC(C)(C)OC(=O)NCC(=O)N[C@@H](CCCNC(=N)N)C(=O)Nc1ccn([C@@H]2O[C@H](COC(=O)C34CC5CC(CC(C5)C3)C4)[C@@H](O)[C@@H]2O)c(=O)n1.Cl | 1 | 50 | 18 | 43 | 21 | 93 | 10.5 | 5.4 | –
5 | Cl.Nc1ccn([C@@H]2O[C@H](COC(=O)c3cccnc3)[C@@H](O)[C@@H]2O)c(=O)n1 | 4 | 0 | 0 | – | – | – | – | – | ILS at 200 µmol/kg (L1210 [16]): 46%; ILS at 400 µmol/kg (L1210 [17]): 69%; ILS at 100 µmol/kg (L1210 [18]): 31%
6 | Cl.Nc1ccn([C@@H]2O[C@H](COC(=O)C34CC5CC(CC(C5)C3)C4)[C@@H](O)[C@@H]2O)c(=O)n1 | 4 | 31 | 28 | – | – | – | 7.9 | 5.4 | ILS at 200 µmol/kg (L1210 [21]): 77%; ILS at 400 µmol/kg (L1210 [22]): 130%; ILS at 100 µmol/kg (L1210 [23]): 46%
7 | Cl.Nc1ccn([C@@H]2O[C@H](COC(=O)c3ccccc3)[C@@H](O)[C@@H]2O)c(=O)n1 | 15 | 47 | 20 | – | – | – | 0 | 0 | ILS at 200 µmol/kg (L1210 [1]): 31%; ILS at 100 µmol/kg (L1210 [4]): 15%; ILS at 400 µmol/kg (L1210 [6]): 62%
8 | CCCCCCCCCCCCCCCC(=O)OC[C@H]1O[C@@H](n2ccc(NC(=O)[C@H](CCCNC(=N)N)NC(=O)CNC(=O)OC(C)(C)C)nc2=O)[C@@H](O)[C@@H]1O.Cl | 6 | – | – | 44 | 30 | 110 | 10.5 | 35.1 | –
9 | CC(C)(C)OC(=O)NCC(=O)N[C@@H](CCCNC(=N)N)C(=O)Nc1ccn([C@@H]2O[C@H](COC(=O)c3ccccc3)[C@@H](O)[C@@H]2O)c(=O)n1.Cl | 9 | 52 | 35 | 21 | 14 | 43 | 5.3 | 13.5 | –
